Apaf1 inhib: human Apaf-1 inhibition | O14727 | reconstituted apoptosome caspase-3 activity, DEVD-Rh110 fluorescence | inhibition, % at 20 µM | 0.71% of 330,000 active | AID 489030; active = inhibition of at least 40% at 20 µM;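 note: plate controls were DMSO wells for no effect and DEVD-CHO caspase inhibitor wells for full effect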
Target sequence (O14727 whole entry, looked up): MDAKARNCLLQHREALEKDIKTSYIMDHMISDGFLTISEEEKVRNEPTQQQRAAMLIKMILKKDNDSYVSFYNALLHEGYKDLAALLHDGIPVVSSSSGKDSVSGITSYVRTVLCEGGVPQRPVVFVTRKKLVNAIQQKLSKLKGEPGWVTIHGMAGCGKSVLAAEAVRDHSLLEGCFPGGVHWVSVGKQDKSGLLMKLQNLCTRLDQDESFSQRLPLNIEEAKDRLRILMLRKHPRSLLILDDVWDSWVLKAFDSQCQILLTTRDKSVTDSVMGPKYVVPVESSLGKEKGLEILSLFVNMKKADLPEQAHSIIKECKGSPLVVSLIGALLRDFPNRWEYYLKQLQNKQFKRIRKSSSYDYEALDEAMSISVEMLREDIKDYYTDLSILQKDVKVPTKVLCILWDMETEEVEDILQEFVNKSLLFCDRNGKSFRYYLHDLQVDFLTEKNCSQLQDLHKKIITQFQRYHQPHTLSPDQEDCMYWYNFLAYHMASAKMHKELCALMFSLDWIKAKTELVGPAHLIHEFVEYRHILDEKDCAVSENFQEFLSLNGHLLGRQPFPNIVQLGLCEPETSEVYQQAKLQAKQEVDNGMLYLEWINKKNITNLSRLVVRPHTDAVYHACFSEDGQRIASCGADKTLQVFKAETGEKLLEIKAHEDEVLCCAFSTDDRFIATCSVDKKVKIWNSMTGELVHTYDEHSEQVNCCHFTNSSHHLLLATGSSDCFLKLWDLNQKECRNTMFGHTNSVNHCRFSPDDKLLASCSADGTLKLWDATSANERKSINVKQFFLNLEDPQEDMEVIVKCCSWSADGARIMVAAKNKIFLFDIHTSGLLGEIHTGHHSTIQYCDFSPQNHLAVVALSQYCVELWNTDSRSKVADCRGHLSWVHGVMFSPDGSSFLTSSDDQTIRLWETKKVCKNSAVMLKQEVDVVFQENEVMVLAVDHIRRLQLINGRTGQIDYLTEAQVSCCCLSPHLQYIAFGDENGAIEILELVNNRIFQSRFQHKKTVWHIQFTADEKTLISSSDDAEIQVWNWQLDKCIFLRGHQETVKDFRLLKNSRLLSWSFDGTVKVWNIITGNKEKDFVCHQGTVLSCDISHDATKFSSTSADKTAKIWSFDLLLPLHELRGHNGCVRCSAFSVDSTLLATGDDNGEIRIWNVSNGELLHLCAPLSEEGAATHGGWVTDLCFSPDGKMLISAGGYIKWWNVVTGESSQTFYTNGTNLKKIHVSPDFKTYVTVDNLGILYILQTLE
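Medium: Hepes buffer, pH 7.5 / System: biochemical Apaf-1 apoptosome reconstitution / Measured by: Rh110 fluorescence, excitation 480 nm, emission 540 nm / Times: compound with Apaf-1, dATP, procaspase-3 30 min, then 50 min reaction, room temperature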
MEKK2mut PB1 HTS: signal of MEK5 binding to mutant human MEKK2 PB1 domain | bead flow cytometry, Alexa488-MEK5 binding to MEKK2 mutant | percent response, % at 10 µM | 0.35% of 290,000 active | AID 1530; in the data active = percent response above about 24%, passing the limit was not always enough
UBC13 polyUb: inhibitors of human UBC13 polyubiquitin chain formation | TR-FRET | inhibition, % at 20 µM | 0.47% of 330,000 active | AID 485273; in the data active = inhibition above about 45%, passing the limit was not always enough
MEKK3 PB1 HTS: raises or lowers MEK5 binding to the human MEKK3 PB1 domain; Q99759; bead-based flow cytometry, Alexa488-MEK5 binding to MEKK3; actives lie on both sides; 0 = blocked by unlabeled MEK5, 100 = vehicle; binding response (% of control), % at 10 µM; 1.4% of 290,000 active; AID 1529;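 active = binding response more than 3 SD above or below the average of its plate-row segment, actives on both sides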;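 note: Alexa488 bead fluorescence after subtracting the streptavidin-only scavenger bead signal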
PREPL inh: inhibits the human prolyl oligopeptidase-like enzyme. Q4J6C6. recombinant PREPL, fluorescence polarization activity-based probe. inhibition, % at 5.96 µM. 0.68% of 320,000 active; in the data active = inhibition above about 43%;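 note: 0% = enzyme with DMSO and 100% = wells lacking enzyme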
MEKK2wt PB1 HTS: raises or lowers MEK5 binding to wildtype human MEKK2 PB1 domain; 1.1% of 290,000 active; AID 1531; Q9Y2U5; binding response (% of control), % at 10 µM; bead flow cytometry, Alexa488-MEK5 binding to MEKK2 WT; actives lie on both sides; in the data active = binding response below about 67% or above about 130%
MEKK2wt confirm: raises or lowers MEK5 binding to wildtype human MEKK2, retest. shares compounds with MEKK3 PB1 HTS. bead flow cytometry, Alexa488-MEK5 binding to MEKK2 WT; actives lie on both sides. binding response (% of control), % at 10 µM. 2.4% of 5,900 active; in the data active = binding response below about 16% or above about 210%; inactive = in between
MEKK2mut confirm: signal of MEK5 binding to mutant human MEKK2, retest. shares compounds with MEKK3 PB1 HTS. AID 1893. 2% of 5,900 active. percent response, % at 10 µM. bead flow cytometry, Alexa488-MEK5 binding to MEKK2 mutant; in the data active = percent response mostly above about 71%, no sharp cut-off; inactive = mostly below about 38%;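 note: higher means compound restores mutant binding toward wildtype level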
MEKK3 confirm: confirmation of inhibitors of MEK5 binding to human MEKK3 | shares compounds with MEKK3 PB1 HTS | bead flow cytometry, Alexa488-MEK5 binding to MEKK3; active compounds read low | binding response (% of control), % at 10 µM | 1.8% of 5,900 active | AID 1894;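 active = binding response below 72% of control, or above a set upper limit, though filed actives all read lower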;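 note: 100% = DMSO only wells and 0% = binding blocked by excess unlabeled MEK5; lower values mean stronger disruption of MEK5 binding to MEKK3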
Starred values were filed as active, the others as inactive; · = no result shown; [ ] = another dose, or the depositor's remark. The list is not random: actives were taken first. Their share in the collection is about 3.1%.

SMILES | Apaf1 inhib | MEKK2mut PB1 HTS | UBC13 polyUb | MEKK3 PB1 HTS | PREPL inh | MEKK2wt PB1 HTS | MEKK2wt confirm | MEKK2mut confirm | MEKK3 confirm
COc1cc(/C=N/N(C)S(=O)(=O)c2ccc(C)cc2)cc([N+](=O)[O-])c1O | 10 | -5 | -35 | 78 | 22 | 88 | · | · | ·
C[C@H](NC(=O)[C@H]1N2C(=O)c3ccccc3C2SC1(C)C)C(=O)NCC1CCCO1 (some centres undefined) | 0 | 2 | -1 | 104 | 2 | 102 | · | · | ·
CCOc1cccc(-c2c(C(=O)N/N=C/c3ccc(Br)cc3)nnn2-c2nonc2N)c1 | 12 | -4 | -3 | 103 | -9 | 101 | · | · | ·
N#CCc1nc2n(n1)Cc1ccccc1-2 | -13 | · | 2 | 124* | 8 | 136* | 101 | 16 | 103
CC(C)(C)CC(C)(C)c1ccc(OCC(=O)N/N=C/c2ccc(S(=O)(=O)O)o2)cc1 | 19 | -3 | -12 | 102 | -24 | 94 | · | · | ·
COc1ccc(CSc2nc(O)cc(=O)n2CC(C)C)cc1F | 15 | 2 | -15 | 100 | -8 | 103 | · | · | ·
CCOC(=O)c1c(C)n(-c2ccc(C)cc2)c2ccc(OCC(O)CN3CCN(C)CC3)cc12 (centres undefined) | · | 104* | · | 104 | · | 289* | 214* | 71* | 112
COC(=O)C1=C(C(=O)OC)[C@@H]2N(Cc3ccccc3)c3ccccc3[C@@]23C[C@@H](C(=O)OC)N=C3N1 | 8 | 3 | 13 | 124 | 15 | 141* | 103 | -3 | 99
NS(=O)(=O)c1ccc(CCNC(=O)CCNS(=O)(=O)c2ccccc2C(F)(F)F)cc1 | -5 | · | 1 | · | -5 | · | · | · | ·
CN(C(=O)Cn1nc(Cl)ccc1=O)C1CCCN(Cc2ccccc2F)C1 (centres undefined) | -2 | 3 | -5 | 104 | 4 | 106 | · | · | ·
COc1ccc(OCC(=O)N/N=c2\oc3c(OC)cccc3cc2C(N)=O)cc1 | -10 | -4 | 15 | 87 | 1 | 87 | · | · | ·
c1ccc(CSc2nnc3ccc(-c4cccs4)nn23)nc1 | -24 | 197* | 17 | 105 | 6 | 92 | 98 | 1 | 102
COCC(=O)N1CCC(Oc2ccc(C(=O)NC(C)c3nccs3)cc2)CC1 (centres undefined) | -6 | 13 | -7 | 105 | 3 | 106 | · | · | ·
C=CCN(c1ccccc1OC)S(=O)(=O)c1cccc(C(=O)OCC(=O)c2c[nH]c3ccccc23)c1 | 12 | 0 | 6 | 138* | -20 | 119 | 115 | 0 | 103
CC1(NC(=O)Cn2cc(C(F)(F)F)ccc2=O)CCS(=O)(=O)C1 (centres undefined) | -9 | · | -5 | · | 3 | · | · | · | ·
O=C(NCC1CCCO1)c1ccc(Cl)c(S(=O)(=O)N2CCCCC2)c1 (centres undefined) | 5 | 6 | -1 | 105 | 2 | 110 | · | · | ·
CC(=O)N1/C(=C/c2ccc(N(C)C)cc2)C(=O)c2ccccc21 | · | -12 | · | 55 | · | 36*[inhibitor] | 38 | -20 | 83
COc1cccc(NC(=O)NCc2ccccc2Cl)c1 | -13 | · | 4 | · | -1 | · | · | · | ·
C[C@]12c3[nH]c4cc(-c5ccco5)ccc4c3CCN1C(=O)[C@@H](CC(=O)NCCN1CCOCC1)C[C@@H]2C(=O)N1CCOCC1 | 10 | · | · | · | · | · | · | · | ·
Cc1oc(-c2ccccc2)nc1CSc1nc2c(c(=O)[nH]1)CCC2 | 11 | -8 | -9 | 60*[inhibitor] | 6 | 74 | 109 | 4 | 102
Cc1nn2c(nc(N3CCCCC3)c3ccccc32)c1C=O | 7 | -2 | 0 | 104 | -3 | 99 | · | · | ·
CCCCn1nc(C(=O)N(CC(C)C)c2c(N)n(CCCC)c(=O)[nH]c2=O)c2ccccc2c1=O | -3 | · | 0 | · | · | · | · | · | ·
O=C1OC[C@@H]2CCCN2C(=O)[C@H](CC(=O)N(CCO)Cc2ccccc2)C/C=C\CC[C@H]1Cc1ccc(F)cc1 | 15 | · | 12 | · | 35 | · | · | · | ·
Cc1[nH]nc(SCC(=O)Nc2ccc(C#N)cc2)c1[N+](=O)[O-] | 4 | 1 | -16 | 133* | -19 | 107 | 101 | 4 | 103
CS/C(N)=N/N=C/c1c(O)ccc2ccccc12 | -2 | 29 | 6 | 133* | 25 | 133 | 100 | -4 | 99
O=C1C=CC(=O)N1CCCCCCN1C(=O)C=CC1=O | · | 62* | · | 106 | -9 | 101 | 104 | -2 | 101
c1ccc(CN2CCC(Nc3ncnc4sccc34)CC2)cc1 | -14 | 51* | 22 | 105 | 6 | 129 | 125 | 12 | 103
CCN(C(=O)CSc1nnnn1-c1ccccc1)c1c(N)n(Cc2ccccc2)c(=O)[nH]c1=O | 3 | 0 | 11 | 67*[inhibitor] | -9 | 99 | 105 | 7 | 108
COc1ccc(-c2ccc(SCC(=O)N3c4ccccc4CC3C)nn2)cc1OC (centres undefined) | 0 | 9 | -7 | 122* | -30 | 117 | 107 | 2 | 100

Assay outcomes (PubChem)
